The text below walks through data of ChEMBL document CHEMBL1124101, “Asymmetrical bisintercalators as potential antitumor agents” (1988).

SMILES strings stand for the structures. pEC50: −log10 of the molar value. Some results are limits rather than exact numbers.

One experiment has as its system Nucleic Acid. The experiment in a line: Binding affinity for DNA. It is filed as nucleic-acid assay. The essentials:
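Fluorometric competition with ethidium dimer (6.4 × 10^-7 M) pre-equilibrated 24 h with calf thymus DNA (1.6 × 10^-6 M base pairs). Drug was added at varying concentrations. Fluorescence was excited at 540 nm and read at 610 nm. Bound ethidium dimer per base pair was derived, and computed displacement curves were fitted to the experimental ones to give apparent affinity constants (M^-1).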

Experiment [1] relates to L1210. As to the kind of experiment: Maximal tolerated dose for anti-tumor activity in vivo on L1210-infected mice. It counts as functional, Mus musculus.
The subject of the next experiment is Escherichia coli. The experiment in a line: Cytotoxicity on Escherichia coli polA strain mutant expressed as dose required to inhibit 37% of cell growth. It is filed as functional.
Experiment [2] relates to L1210. The experiment in a line: Dose required to inhibit the cloning efficiency to a factor of 37%,measured in vitro on L1210 cells after 24-h exposure.
Experiment [3] has as its system L1210. The experiment in a line: Dose that inhibits 50% of the L1210 cell growth after 24 hr exposure to the compound. It is filed as functional. The following applies: Mus musculus, L1210, 24 h; read-out: ED50 (the source's name).
The species named for a further experiment is Mus musculus. The experiment in a line: Treated mean survival time per control mean survival time. It is filed as functional.
For experiment [4], the system named is L1210. The experiment in a line: Optimal dose for anti-tumor activity in vivo on L1210-infected mice. It is filed as functional, Mus musculus.

`COc1ccc2c(c1)c1c3c[n+](CCCN4CCC(C5CCN(CC[n+]6ccc7ccc8c(c7c6)c6cc(OC)ccc6n8C)CC5)CC4)ccc3ccc1n2C.CS(=O)(=O)[O-].CS(=O)(=O)[O-]` showed a K app x10e-7 in the experiment with Nucleic Acid of 1 M⁻¹. In the experiment with L1210 [1], this compound registered an MTD of 10 mg/kg. The EC37 with Escherichia coli turned out to be 0.025 µM; in the experiment on L1210 [2], 0.112 µM. Also, in the experiment with L1210 [3], the pEC50 is less than 6.05. The compound also showed a T/C in the experiment listed under Mus musculus of 128%. The OD with L1210 [4] is 10 mg/kg.

The compound `COc1ccc2[nH]c3ccc4cc[n+](CCN5CCC(CC6CCN(CC[n+]7ccc8ccc9[nH]c%10ccc(OC)cc%10c9c8c7)CC6)CC5)cc4c3c2c1.CS(=O)(=O)[O-].CS(=O)(=O)[O-]` showed a K app x10e-7 in the experiment with Nucleic Acid of 10 M⁻¹. The MTD in the experiment on L1210 [1] was 30 mg/kg. The EC37 turned out to be 0.021 µM with Escherichia coli and 0.063 µM in the experiment on L1210 [2]. Besides, in the experiment with L1210 [3], the pEC50 was 5.97. The T/C in the experiment filed under Mus musculus was determined as 175%. In addition, in the experiment on L1210 [4], the OD turned out to be 7 mg/kg.

`COc1ccc2c(c1)c1c3c[n+](CCN4CCC(CCCC5CCN(CC[n+]6ccc7ccc8c(c7c6)c6cc(OC)ccc6n8C)CC5)CC4)ccc3ccc1n2C.CS(=O)(=O)[O-].CS(=O)(=O)[O-]` displayed a K app x10e-7 in the experiment on Nucleic Acid of 20 M⁻¹. For the same compound, the MTD in the experiment with L1210 [1] worked out at 10 mg/kg. Further, the values for the EC37 in the experiment on Escherichia coli and in the experiment on L1210 [2] were 0.009 µM and 0.15 µM, respectively. For the same compound, the pEC50 with L1210 [3] was 6.59. Further, the OD in the experiment on L1210 [4] amounted to 10 mg/kg.

`COc1ccc2c(c1)c1c3c[n+](CCN4CCC(CCC5CCN(CC[n+]6ccc7ccc8c(c7c6)c6cc(OC)ccc6n8C)CC5)CC4)ccc3ccc1n2C.CS(=O)(=O)[O-].CS(=O)(=O)[O-]`: the K app x10e-7 with Nucleic Acid came out at 3 M⁻¹. Also, in the experiment with L1210 [1], the MTD was found to be 10 mg/kg. In addition, the EC37 with Escherichia coli was determined as 0.225 µM; with L1210 [2], 0.77 µM. Moreover, the pEC50 in the experiment with L1210 [3] is 6.05. Moreover, in the experiment listed under Mus musculus, the T/C is on record as 170%. This compound also yielded an OD in the experiment with L1210 [4] of 5 mg/kg.

In turn, `COc1ccc2c(c1)c1c3c[n+](CCN4CCC(CC5CCN(CC[n+]6ccc7ccc8c(c7c6)c6cc(OC)ccc6n8C)CC5)CC4)ccc3ccc1n2C.CS(=O)(=O)[O-].CS(=O)(=O)[O-]` had a K app x10e-7 in the experiment on Nucleic Acid of 20 M⁻¹. The compound also had an MTD with L1210 [1] of 10 mg/kg. The EC37 came to 0.014 µM with Escherichia coli and 0.013 µM in the experiment with L1210 [2]. The pEC50 in the experiment on L1210 [3] was 6.15. This compound registered a T/C in the experiment listed under Mus musculus of 190%. Further, the OD in the experiment on L1210 [4] is 3 mg/kg.

In the case of `COc1ccc2nc3cc(Cl)ccc3c(NCCN3CCC(C4CCN(CC[n+]5ccc6ccc7[nH]c8ccc(OC)cc8c7c6c5)CC4)CC3)c2c1.[Cl-]`, the K app x10e-7 in the experiment with Nucleic Acid was 5 M⁻¹. The same compound had an MTD in the experiment on L1210 [1] of 15 mg/kg. Moreover, the EC37 came to 0.057 µM with Escherichia coli and 17 µM in the experiment with L1210 [2]. The pEC50 in the experiment on L1210 [3] was 5.57. Further, in the experiment on L1210 [4], the OD was 15 mg/kg.

With `COc1ccc2c(c1)c1c3c[n+](CCN4CCC(C5CCN(CC[n+]6ccc7ccc8c(c7c6)c6cc(OC)ccc6n8C)CC5)CC4)ccc3ccc1n2C.CS(=O)(=O)[O-].CS(=O)(=O)[O-]`, in the experiment on Nucleic Acid, the K app x10e-7 was 2 M⁻¹. This compound showed an MTD in the experiment with L1210 [1] of 10 mg/kg. Moreover, the EC37 in the experiment on Escherichia coli came out at 0.013 µM; in the experiment on L1210 [2], 0.006 µM. The pEC50 with L1210 [3] is 6.44. The compound also had a T/C in the experiment filed under Mus musculus of 178%. Besides, the OD with L1210 [4] was determined as 2.5 mg/kg.

In the experiment on Nucleic Acid, `COc1ccc2[nH]c3ccc4cc[n+](CCN5CCC(CCC6CCN(CC[n+]7ccc8ccc9[nH]c%10ccc(OC)cc%10c9c8c7)CC6)CC5)cc4c3c2c1.CS(=O)(=O)[O-].CS(=O)(=O)[O-]` showed a K app x10e-7 of 7 M⁻¹. Further, in the experiment on L1210 [1], the MTD came to 20 mg/kg. Also, the EC37 with Escherichia coli came out at 0.015 µM; in the experiment with L1210 [2], 0.22 µM. The pEC50 with L1210 [3] is 5.87. In addition, the T/C in the experiment filed under Mus musculus came out at 143%. This compound also had an OD in the experiment with L1210 [4] of 5 mg/kg.

For `COc1ccc2[nH]c3ccc4cc[n+](CCN5CCC(C6CCN(CC[n+]7ccc8ccc9[nH]c%10ccc(OC)cc%10c9c8c7)CC6)CC5)cc4c3c2c1.CS(=O)(=O)[O-].CS(=O)(=O)[O-]`, the K app x10e-7 with Nucleic Acid is 1 M⁻¹. The compound also displayed an MTD in the experiment on L1210 [1] of 10 mg/kg. The EC37 in the experiment on Escherichia coli stood at 0.013 µM; in the experiment on L1210 [2] it was 0.024 µM. The pEC50 with L1210 [3] was 6.72. The compound also gave a T/C in the experiment listed under Mus musculus of 182%. The compound further displayed an OD with L1210 [4] of 10 mg/kg.

In turn, `COc1ccc2[nH]c3ccc4cc[n+](CCN5CCC(CCCC6CCN(CC[n+]7ccc8ccc9[nH]c%10ccc(OC)cc%10c9c8c7)CC6)CC5)cc4c3c2c1.CS(=O)(=O)[O-].CS(=O)(=O)[O-]` yielded a K app x10e-7 with Nucleic Acid of 5 M⁻¹. This compound yielded an MTD in the experiment with L1210 [1] of 10 mg/kg. Besides, the EC37 in the experiment with Escherichia coli turned out to be 0.087 µM; with L1210 [2], 0.14 µM. Further, the pEC50 in the experiment with L1210 [3] is 6.47. The compound further returned an OD in the experiment with L1210 [4] of 5 mg/kg.

As for `COc1ccc2nc3cc(Cl)ccc3c(NCCN3CCC(C4CCN(CC[n+]5ccc6ccc7c(c6c5)c5cc(OC)ccc5n7C)CC4)CC3)c2c1.CS(=O)(=O)[O-]`, the K app x10e-7 with Nucleic Acid was found to be 10 M⁻¹. This compound also gave an MTD with L1210 [1] of 15 mg/kg. Moreover, the EC37 with Escherichia coli is 0.029 µM; in the experiment with L1210 [2], greater than 0.9 µM. Besides, in the experiment on L1210 [3], the pEC50 is 6.62. The OD with L1210 [4] stood at 15 mg/kg.

In the experiment with Nucleic Acid, `COc1ccc2[nH]c3ccc4cc[n+](CCCN5CCC(C6CCN(CC[n+]7ccc8ccc9[nH]c%10ccc(OC)cc%10c9c8c7)CC6)CC5)cc4c3c2c1.CS(=O)(=O)[O-].CS(=O)(=O)[O-]` registered a K app x10e-7 of 5 M⁻¹. The compound also came in with an MTD in the experiment with L1210 [1] of 20 mg/kg. Further, the EC37 came to 0.016 µM with Escherichia coli and 0.09 µM in the experiment on L1210 [2]. The pEC50 in the experiment with L1210 [3] was 6.14. Besides, the T/C in the experiment listed under Mus musculus was 137%. Further, the OD with L1210 [4] came out at 10 mg/kg.
